Experimental findings from ChEMBL document CHEMBL1137283, “Synthesis and biological evaluation of heterocycle containing adamantane 11beta-HSD1 inhibitors” (Bioorg Med Chem Lett, 2006) are described below.

Molecules are shown by their SMILES.

Series [1] addresses T1, 11-beta-hydroxysteroid dehydrogenase 1 (Homo sapiens, UniProt P28845). Briefly: Inhibition of human 11beta-HSD1 expressed in Escherichia coli.
The target of series [2] is T2, 11-beta-hydroxysteroid dehydrogenase type 2 (Homo sapiens, UniProt P80365).
T2 sequence (P80365 whole entry): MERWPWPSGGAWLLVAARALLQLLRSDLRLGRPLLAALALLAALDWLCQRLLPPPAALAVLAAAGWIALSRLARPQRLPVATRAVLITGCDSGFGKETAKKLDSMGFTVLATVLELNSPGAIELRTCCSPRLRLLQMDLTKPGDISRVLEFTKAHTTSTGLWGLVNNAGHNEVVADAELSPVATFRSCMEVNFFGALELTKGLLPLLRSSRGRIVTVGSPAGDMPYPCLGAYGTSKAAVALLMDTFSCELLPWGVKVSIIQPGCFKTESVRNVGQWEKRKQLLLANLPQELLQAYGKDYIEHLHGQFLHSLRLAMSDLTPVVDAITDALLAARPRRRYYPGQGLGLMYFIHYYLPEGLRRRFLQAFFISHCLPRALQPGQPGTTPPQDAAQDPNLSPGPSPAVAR
Briefly: Inhibition of human 11beta-HSD2.

Series [3] deals with 11-beta-hydroxysteroid dehydrogenase 1 (Mus musculus, UniProt P50172). Briefly: Inhibition of mouse 11beta-HSD1 expressed in Escherichia coli. The method in brief: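 Reductase-direction SPA. Total cortisone was 175 nM, including 75 nM ³H-cortisone, with NADPH cofactor in 50 mM Tris–HCl pH 7.2 and 1 mM EDTA. An NADPH regeneration system (1 mM G-6-P, 1 U/mL G-6-PDH) was included. Final enzyme was 0.015 mg/mL, keeping substrate consumption below 25%. The reaction ran 30 min at room temperature. ³H-cortisol was captured by anti-cortisol mAb and anti-mouse SPA beads, then scintillation-counted. IC50 came from % inhibition versus an uninhibited control, as the mean of two experiments.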

Series [4] concerns the target T3, 11-beta-hydroxysteroid dehydrogenase type 2 (Mus musculus, UniProt P51661).
T3 sequence (P51661 whole entry): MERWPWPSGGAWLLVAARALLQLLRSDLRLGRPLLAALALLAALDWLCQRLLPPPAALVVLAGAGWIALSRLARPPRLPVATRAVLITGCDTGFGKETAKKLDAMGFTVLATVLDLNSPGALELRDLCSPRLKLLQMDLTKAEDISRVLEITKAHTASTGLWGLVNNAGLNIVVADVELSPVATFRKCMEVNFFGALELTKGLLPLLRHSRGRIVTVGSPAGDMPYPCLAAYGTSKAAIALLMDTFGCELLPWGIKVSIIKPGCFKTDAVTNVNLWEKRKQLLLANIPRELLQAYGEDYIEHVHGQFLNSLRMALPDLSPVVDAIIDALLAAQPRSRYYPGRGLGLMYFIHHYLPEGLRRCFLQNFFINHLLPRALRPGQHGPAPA
Briefly: Inhibition of mouse 11beta-HSD2.

Series [5] has as its target T1, 11-beta-hydroxysteroid dehydrogenase 1. Nature of the series: Inhibition of human 11beta-HSD1 expressed in HEK293 cells. It counts as cell-based.
The nature of series [6]: Stability in mouse liver microsomes after 30 min. Type of series: ADME, Microsome. To be noted: read-out: Stability. The method in brief: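 Compounds were incubated 30 min with mouse liver microsomes; the result is expressed as % parent remaining.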
Series [7] has as its target 11-beta-hydroxysteroid dehydrogenase 1 (Mus musculus) (UniProt P50172). Nature of the series: Inhibition of DIO mouse liver 11beta-HSD1 at 30 mg/kg 7 hrs post dose. Also on record: dose 30 mg/kg. It counts as organism-based. The method in brief:
(§1)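 DIO mice received one oral 30 mpk dose in 1% Tween 80 / 0.2% hydroxypropyl methylcellulose, 3 mice per point. Liver, epididymal fat and brain were excised at 7 or 16 h, weighed, minced in about 5 volumes PBS and given cortisone at 10 final. Incubation was at 37 °C, 5% CO₂: liver 20 min, fat and brain 3 h. Cortisol was read by LC-MS; % inhibition is versus the vehicle group.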

For series [8] the target is unchanged. Briefly: Inhibition of DIO mouse liver 11beta-HSD1 at 30 mg/kg 16 hrs post dose. Type of series: organism-based. On the set-up: dose 30 mg/kg. The procedure, abridged:
as §1

Series [9] shares this target. Briefly: Inhibition of DIO mouse adipose tissue 11beta-HSD1 at 30 mg/kg 7 hrs post dose. It counts as organism-based. On the set-up: dose 30 mg/kg. The method in brief: as §1
The target is the same in series [10]. Briefly: Inhibition of DIO mouse adipose tissue 11beta-HSD1 at 30 mg/kg 16 hrs post dose. It counts as organism-based. On the set-up: dose 30 mg/kg. The method in brief: as §1
The target is the same in series [11]. Briefly: Inhibition of DIO mouse brain 11beta-HSD1 at 30 mg/kg 7 hrs post dose. It counts as organism-based. Also on record: dose 30 mg/kg. The procedure, abridged: as §1
Series [12] shares this target. Nature of the series: Inhibition of DIO mouse brain 11beta-HSD1 at 30 mg/kg 16 hrs post dose. Type of series: organism-based. Also on record: dose 30 mg/kg. The method in brief:
as §1

Series [13] can be described thus: Plasma clearance in mouse at 10 mg/kg. Type of series: ADME, organism-based. Also on record: dose 10 mg/kg. The method in brief:
(§2)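 Mouse PK: single 10 mg/kg doses given intravenously and orally; the parameters were calculated from these dosings.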

Series [14] can be described thus: Half life in mouse plasma at 10 mg/kg. On the set-up: dose 10 mg/kg. It counts as ADME, organism-based. The method in brief:
as §2

A short description of series [15]: Bioavailability in mouse plasma at 10 mg/kg. Type of series: ADME, organism-based. The procedure, abridged:
as §2

Sequence of 11-beta-hydroxysteroid dehydrogenase 1 (Mus musculus, UniProt P50172) (P50172 whole entry): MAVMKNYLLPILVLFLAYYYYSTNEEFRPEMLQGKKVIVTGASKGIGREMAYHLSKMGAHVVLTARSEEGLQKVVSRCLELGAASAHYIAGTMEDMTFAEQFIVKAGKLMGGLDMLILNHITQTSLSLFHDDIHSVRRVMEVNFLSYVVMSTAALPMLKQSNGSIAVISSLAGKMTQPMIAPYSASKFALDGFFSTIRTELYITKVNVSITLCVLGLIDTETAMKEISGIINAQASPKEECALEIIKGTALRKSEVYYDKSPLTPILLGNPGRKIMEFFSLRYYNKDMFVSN
Sequence of 11-beta-hydroxysteroid dehydrogenase 1 (Mus musculus) (P50172 whole entry, looked up): as the sequence (P50172 whole entry) above
T1 sequence (P28845 whole entry): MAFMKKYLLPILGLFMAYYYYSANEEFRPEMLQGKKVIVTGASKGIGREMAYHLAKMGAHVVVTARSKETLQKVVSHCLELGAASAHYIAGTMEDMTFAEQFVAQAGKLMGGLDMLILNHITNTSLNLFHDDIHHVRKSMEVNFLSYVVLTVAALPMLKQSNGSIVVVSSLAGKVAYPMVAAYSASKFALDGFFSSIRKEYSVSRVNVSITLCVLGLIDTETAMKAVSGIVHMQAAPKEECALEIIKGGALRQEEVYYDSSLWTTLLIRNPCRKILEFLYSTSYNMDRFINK

With `CC(C)(Oc1ccc(N2CCOCC2)cn1)C(=O)N[C@H]1C2C[C@@H]3C[C@H]1C[C@@](CC(N)=O)(C2)C3`, the IC50 was 44 nM in series [1]; above 100000 nM in series [2]; 51 nM in [3]; above 100000 nM in series [4]; 444 nM in [5]. Besides, the remaining at 0.5 h in [6] was 89%.

Consider `CC(C)(Oc1ccc(Br)cn1)C(=O)N[C@H]1C2C[C@@H]3C[C@H]1C[C@@](CC(N)=O)(C2)C3`, for which the values for the IC50 in series [3] and in series [4] were 4 nM and above 100000 nM, respectively. For the same compound, the remaining at 0.5 h in series [6] was 87%. Further, the inhibition turned out to be 57% in series [7], 0% in series [8], 47% in series [9] and 23% in series [10].

Consider `CC(C)(C(=O)N[C@H]1C2C[C@@H]3C[C@H]1C[C@@](CC(N)=O)(C2)C3)c1ccc(C#N)cn1`, for which the IC50 in [1] was 14 nM; in series [2], above 100000 nM; in [3] it was 65 nM; in series [4], 15000 nM; in series [5], 165 nM. The remaining at 0.5 h in series [6] turned out to be 100%.

With `CC(C)(Oc1ccc(Cl)cc1)C(=O)N[C@H]1C2C[C@@H]3C[C@H]1C[C@@](c1ncc[nH]1)(C2)C3`, 11 nM corresponded to half-maximal inhibition in series [3] (IC50). The remaining at 0.5 h in series [6] was 3%.

Regarding `CN1CCN(c2ccc(OC(C)(C)C(=O)N[C@H]3C4C[C@@H]5C[C@H]3C[C@@](CC(N)=O)(C4)C5)nc2)CC1`, the IC50 in series [1] is 185 nM; in series [2] it was above 100000 nM; in series [3], 519 nM; in series [4], above 100000 nM; in [5] it was above 10000 nM.

For `CC(C)(Oc1ccc(-n2cccn2)cn1)C(=O)N[C@H]1C2C[C@@H]3C[C@H]1C[C@@](CC(N)=O)(C2)C3`, the half-maximal inhibitory concentration (IC50) in series [1] was 5 nM; in [2], above 100000 nM; in series [3], 11 nM; in series [4] it was above 100000 nM; in [5] it was 38 nM. Besides, the remaining at 0.5 h in [6] was found to be 83%.

For `CC(C)(Oc1ccc(Cl)cc1)C(=O)N[C@H]1C2C[C@@H]3C[C@H]1C[C@@](CCC(=O)O)(C2)C3`, the half-inhibitory concentration (IC50) in series [3] came out at 74 nM; in series [4], 28000 nM. For the same compound, the remaining at 0.5 h in series [6] was determined as 78%. In addition, the inhibition in [7] was 99%; in series [8] it was 93%; in series [11] it was 67%; in series [12] it was 18%; in series [9], 50%; in [10] it was 23%. Besides, the clearance in series [13] is 13.3 mL/min/kg. This compound also gave a half-life in series [14] of 2.6 h. For the same compound, in series [15], the bioavailability was found to be 86.3%.

Consider `CC(C)(Oc1ccc(Cl)cc1)C(=O)N[C@H]1C2C[C@@H]3C[C@H]1C[C@@](Cc1nnn[nH]1)(C2)C3`, for which the IC50 in series [1] was 41 nM; in [2], above 100000 nM; in series [3], 87 nM; in series [4] it was 7000 nM; in [5], 119 nM. For the same compound, the remaining at 0.5 h in series [6] came to 79%. Also, the inhibition in [7] stood at 62%; in series [8], 37%; in series [11], 11%; in series [12], 9%; in series [9], 17%; in series [10], 20%. For the same compound, the clearance in series [13] was 20 mL/min/kg. The compound also showed a half-life in [14] of 2.3 h. Further, the bioavailability in series [15] is 39.7%.

For the compound `CC(C)(Oc1ccc(Cl)cc1)C(=O)N[C@H]1C2C[C@@H]3C[C@H]1C[C@@](c1noc(=O)[nH]1)(C2)C3`, the figures for the IC50 in series [3] and in series [4] were 101 nM and 100000 nM, respectively.

`CNc1ccc(C(C)(C)C(=O)N[C@H]2C3C[C@@H]4C[C@H]2C[C@@](CC(N)=O)(C3)C4)cn1`: the IC50 in series [1] is 29 nM; in series [2] it was above 100000 nM; in series [3] it was 310 nM; in [4], above 100000 nM; in [5], 246 nM. Also, the remaining at 0.5 h in series [6] amounted to 83%.

For the compound `CC(C)(Oc1ccc(Cl)cc1)C(=O)N[C@H]1C2C[C@@H]3C[C@H]1C[C@@](c1ccno1)(C2)C3`, the IC50 in series [3] was 71 nM. Further, the remaining at 0.5 h in series [6] turned out to be 30%.

For `CC(C)(Oc1ccc(Cl)cc1)C(=O)N[C@H]1C2C[C@@H]3C[C@H]1C[C@@](c1nnc(N)[nH]1)(C2)C3`, the IC50 in series [3] came to 53 nM. For the same compound, the remaining at 0.5 h in series [6] came to 41%.

For the compound `CC(C)(Oc1ccc(Cl)cc1)C(=O)N[C@H]1C2C[C@@H]3C[C@H]1C[C@@](c1nc(C#N)c(N)o1)(C2)C3`, the IC50 is 146 nM in [1]; above 100000 nM in [2]; 205 nM in [3]; 50000 nM in series [4]; 306 nM in [5]. Moreover, the remaining at 0.5 h in series [6] is 25%.

Regarding `CC(C)(Oc1ccc(Cl)cc1)C(=O)N[C@H]1C2C[C@@H]3C[C@H]1C[C@@](/C(N)=N/O)(C2)C3`, the concentration for half-maximal inhibition (IC50) was 26 nM in [3] and above 100000 nM in series [4]. In [6], the remaining at 0.5 h was 64%. Besides, the inhibition amounted to 89% in series [7]; 84% in series [8]; 85% in series [11]; 79% in series [12]; 92% in series [9]; 67% in series [10]. The clearance in series [13] is 76.7 mL/min/kg. Further, the half-life in series [14] was 0.4 h. In addition, the bioavailability in [15] came out at 61.6%.

As to `CC(C)(Oc1ccc(Cl)cc1)C(=O)N[C@H]1C2C[C@@H]3C[C@H]1C[C@@](CC(=O)O)(C2)C3`, the IC50 in series [3] is 92 nM; in series [4], 20700 nM. Besides, the remaining at 0.5 h in series [6] was 94%. The inhibition in series [7] is 40%; in series [8], 0%; in series [9] it was 70%; in [10] it was 35%. The compound also showed a clearance in series [13] of 3.33 mL/min/kg. The compound further showed a half-life in [14] of 2 h. The compound also came in with a bioavailability in series [15] of 96.1%.
